# In ChEMBL document CHEMBL4118244, “Design, synthesis and biological evaluation of benzofuran appended benzothiazepine derivatives as inhibitors of butyrylcholinesterase and antimicrobial agents” (Bioorg Med Chem, 2018):
# pIC50: −log10 of the molar value. The source made the active and inactive calls. No cut-off for these calls is given here.
# Tests used:
# Cholinesterase = Cholinesterase (Equus caballus, UniProt P81908); experiment: Inhibition of equine serum BChE using butyrylthiocholine iodide as substrate pretreated for 15 mins followed by substrate addition measured for 6 mins by Ellman's method; conditions: for pIC50: read-out: IC50
# Summary of the method: (§1)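 Ellman spectrophotometric assay in 0.1 M phosphate buffer pH 8.0 with DTNB, 25 °C. AChE (electric eel, Type V-S) or BChE was preincubated 15 min with compound before adding acetylthiocholine iodide or butyrylthiocholine iodide, respectively. Absorbance change at 412 nm was read for 6 min. Five concentrations were tested in triplicate, corrected by a nonenzymatic blank, with a no-inhibitor reference.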
# [1] = molecular target: Acetylcholinesterase (Electrophorus electricus) (UniProt O42275); experiment: Inhibition of electric eel AChE using acetylthiocholine iodide as substrate pretreated for 15 mins followed by substrate addition measured for 6 mins by Ellman's method; summary of the method: as §1
# Staphylococcus aureus [2] = experiment: Antibacterial activity against Staphylococcus aureus ATCC 29737 assessed as diameter of inhibition zone at 200 ug per disc after 24 hrs by agar disc diffusion method; format: functional; conditions: ATCC 29737, 24 h, read-out: DIZ
# Summary of the method: (§2)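 Agar disc diffusion. Compounds at 20 mg mL⁻¹ in DMSO, filter-sterilised. 100 µL of 10⁸ CFU mL⁻¹ bacteria spread on nutrient agar. 6 mm discs carried 10 µl (200 µg per disc), with DMSO discs as negative control. Incubation 24 h at 37 °C. Read-out is inhibition zone diameter, mean of 3 repeats (±1 mm).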
# Bacillus spizizenii [3] = experiment: Antibacterial activity against Bacillus subtilis ATCC 6633 assessed as diameter of inhibition zone at 200 ug per disc after 24 hrs by agar disc diffusion method; format: functional; conditions: for zone of inhibition at 200 µg/disc: ATCC 6633, 24 h, read-out: DIZ; summary of the method: as §2
# [4] = system: Staphylococcus epidermidis; experiment: Antibacterial activity against Staphylococcus epidermidis ATCC 12228 assessed as diameter of inhibition zone at 200 ug per disc after 24 hrs by agar disc diffusion method; format: functional; conditions: for zone of inhibition at 200 µg/disc: ATCC 12228, 24 h, read-out: DIZ; summary of the method: as §2
# Staphylococcus aureus [5] = experiment: Antibacterial activity against Staphylococcus aureus ATCC 29737; format: functional
# Bacillus spizizenii [6] = experiment: Antibacterial activity against Bacillus subtilis ATCC 6633; format: functional
# [7] = system: Staphylococcus epidermidis; experiment: Antibacterial activity against Staphylococcus epidermidis ATCC 12228; format: functional
# Salmonella paratyphi [8] = experiment: Antibacterial activity against Salmonella paratyphi A serotype ATCC 5702 assessed as diameter of inhibition zone at 200 ug per disc after 24 hrs by agar disc diffusion method; format: functional, Salmonella enterica subsp. enterica serovar Paratyphi A; conditions: for zone of inhibition at 200 µg/disc: Salmonella enterica, ATCC 5702, 24 h, read-out: DIZ; summary of the method: as §2
# Escherichia coli [9] = experiment: Antibacterial activity against Escherichia coli ATCC 10536 assessed as diameter of inhibition zone at 200 ug per disc after 24 hrs by agar disc diffusion method; format: functional; conditions: ATCC 10536, 24 h, read-out: DIZ; summary of the method: as §2
# Pseudomonas aeruginosa [10] = experiment: Antibacterial activity against Pseudomonas aeruginosa ATCC 27853 assessed as diameter of inhibition zone at 200 ug per disc after 24 hrs by agar disc diffusion method; format: functional; conditions: ATCC 27853, 24 h, read-out: DIZ; summary of the method: as §2
# Klebsiella pneumoniae [11] = experiment: Antibacterial activity against Klebsiella pneumoniae ATCC 10031 assessed as diameter of inhibition zone at 200 ug per disc after 24 hrs by agar disc diffusion method; format: functional; conditions: for zone of inhibition at 200 µg/disc: ATCC 10031, 24 h, read-out: DIZ; summary of the method: as §2
# Shigella dysenteriae [12] = experiment: Antibacterial activity against Shigella dysenteriae PTCC 1188 assessed as diameter of inhibition zone at 200 ug per disc after 24 hrs by agar disc diffusion method; format: functional; conditions: for zone of inhibition at 200 µg/disc: PTCC 1188, 24 h, read-out: DIZ; summary of the method: as §2
# Proteus vulgaris [13] = experiment: Antibacterial activity against Proteus vulgaris PTCC 1182 assessed as diameter of inhibition zone at 200 ug per disc after 24 hrs by agar disc diffusion method; format: functional; conditions: for zone of inhibition at 200 µg/disc: PTCC 1182, 24 h, read-out: DIZ; summary of the method: as §2
# Salmonella paratyphi [14] = experiment: Antibacterial activity against Salmonella paratyphi A serotype ATCC 5702; format: functional; conditions: Salmonella enterica subsp. enterica serovar Paratyphi A
# Escherichia coli [15] = experiment: Antibacterial activity against Escherichia coli ATCC 10536; format: functional
# Pseudomonas aeruginosa [16] = experiment: Antibacterial activity against Pseudomonas aeruginosa ATCC 27853; format: functional
# Klebsiella pneumoniae [17] = experiment: Antibacterial activity against Klebsiella pneumoniae ATCC 10031; format: functional
# Shigella dysenteriae [18] = experiment: Antibacterial activity against Shigella dysenteriae PTCC 1188; format: functional
# Proteus vulgaris [19] = experiment: Antibacterial activity against Proteus vulgaris PTCC 1182; format: functional
# Candida albicans [20] = experiment: Antifungal activity against Candida albicans ATCC 10231 assessed as diameter of inhibition zone at 200 ug per disc after 48 hrs by agar disc diffusion method; format: functional; conditions: ATCC 10231, 48 h, read-out: DIZ
# Summary of the method: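 Yeast tested by agar disc diffusion. Compounds at 20 mg mL⁻¹ in DMSO, filter-sterilised. 6 mm discs carried 10 µl (200 µg per disc), with DMSO discs as negative control. Incubation 48 h at 30 °C. Zone diameter was averaged over 3 repeats (±1 mm).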
# Aspergillus niger [21] = experiment: Antifungal activity against Aspergillus niger ATCC 16404 assessed as diameter of inhibition zone at 200 ug per disc after 72 hrs by agar disc diffusion method; format: functional; conditions: for zone of inhibition at 200 µg/disc: ATCC 16404, 72 h, read-out: DIZ
# Summary of the method: (§3)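 Agar disc diffusion against mold. Compounds at 20 mg mL⁻¹ in DMSO, filter-sterilised. 6 mm discs carried 10 µl (200 µg per disc), with DMSO discs as negative control. Incubation 72 h at 30 °C. Read-out is growth inhibition zone diameter, mean of 3 repeats (±1 mm).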
# Aspergillus brasiliensis [22] = experiment: Antifungal activity against Aspergillus brasiliensis PTCC 5011 assessed as diameter of inhibition zone at 200 ug per disc after 72 hrs by agar disc diffusion method; format: functional; conditions: for zone of inhibition at 200 µg/disc: PTCC 5011, 72 h, read-out: DIZ; summary of the method: as §3
# Candida albicans [23] = experiment: Antifungal activity against Candida albicans ATCC 10231; format: functional
# Aspergillus niger [24] = experiment: Antifungal activity against Aspergillus niger ATCC 16404; format: functional
# Aspergillus brasiliensis [25] = experiment: Antifungal activity against Aspergillus brasiliensis PTCC 5011; format: functional
# Cholinesterase, sequence (P81908 whole entry): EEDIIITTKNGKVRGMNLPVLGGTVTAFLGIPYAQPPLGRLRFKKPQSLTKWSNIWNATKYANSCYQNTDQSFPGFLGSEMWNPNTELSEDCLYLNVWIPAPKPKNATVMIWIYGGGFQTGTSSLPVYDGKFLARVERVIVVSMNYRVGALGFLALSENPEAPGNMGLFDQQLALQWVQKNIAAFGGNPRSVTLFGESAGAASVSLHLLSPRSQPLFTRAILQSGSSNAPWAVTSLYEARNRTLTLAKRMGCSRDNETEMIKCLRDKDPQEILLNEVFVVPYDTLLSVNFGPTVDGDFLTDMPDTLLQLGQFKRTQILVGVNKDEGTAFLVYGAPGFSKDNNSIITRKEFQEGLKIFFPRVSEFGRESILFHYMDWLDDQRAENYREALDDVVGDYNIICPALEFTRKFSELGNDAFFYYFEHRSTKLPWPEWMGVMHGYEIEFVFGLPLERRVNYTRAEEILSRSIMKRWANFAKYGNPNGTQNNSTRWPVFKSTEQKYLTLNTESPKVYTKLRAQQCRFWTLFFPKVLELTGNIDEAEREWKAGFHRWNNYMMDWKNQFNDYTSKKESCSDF
# Acetylcholinesterase (Electrophorus electricus), sequence (O42275 24-633 limits assumed): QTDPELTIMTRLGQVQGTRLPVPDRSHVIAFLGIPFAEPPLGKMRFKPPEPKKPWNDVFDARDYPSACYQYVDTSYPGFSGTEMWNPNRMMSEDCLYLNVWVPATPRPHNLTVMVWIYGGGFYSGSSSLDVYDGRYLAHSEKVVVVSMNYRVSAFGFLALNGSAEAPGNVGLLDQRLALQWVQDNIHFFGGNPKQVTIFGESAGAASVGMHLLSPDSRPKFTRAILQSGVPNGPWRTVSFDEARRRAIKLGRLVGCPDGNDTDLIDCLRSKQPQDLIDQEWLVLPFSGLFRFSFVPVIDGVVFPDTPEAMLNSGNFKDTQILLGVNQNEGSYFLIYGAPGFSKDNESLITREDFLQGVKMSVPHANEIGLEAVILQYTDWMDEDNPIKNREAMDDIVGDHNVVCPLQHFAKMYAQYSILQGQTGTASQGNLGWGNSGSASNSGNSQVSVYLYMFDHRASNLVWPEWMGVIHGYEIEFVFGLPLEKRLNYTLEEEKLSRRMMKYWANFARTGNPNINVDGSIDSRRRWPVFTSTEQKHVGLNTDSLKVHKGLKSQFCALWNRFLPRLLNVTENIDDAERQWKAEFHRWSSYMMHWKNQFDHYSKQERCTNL
molecule,measurement,setting,value
c1ccc2c(c1)N=C(c1cc3ccccc3o1)CC(c1c[nH]c3ccccc13)S2 (stereo not drawn),pIC50,Cholinesterase,4.22
same,inhibition,[1],inactive
O=[N+]([O-])c1ccc2oc(C3=Nc4ccccc4SC(c4ccccc4F)C3)cc2c1 (stereo not drawn),pIC50,Cholinesterase,4.66
same,zone of inhibition at 200 µg/disc,Staphylococcus aureus [2],17 mm
same,zone of inhibition at 200 µg/disc,Bacillus spizizenii [3],< 6 mm
same,zone of inhibition at 200 µg/disc,[4],10 mm
same,MIC,Staphylococcus aureus [5],2.5 mg/L
same,MIC,Bacillus spizizenii [6],inactive
same,MIC,[7],5 mg/L
same,zone of inhibition at 200 µg/disc,Salmonella paratyphi [8],< 6 mm
same,zone of inhibition at 200 µg/disc,Escherichia coli [9],12 mm
same,zone of inhibition at 200 µg/disc,Pseudomonas aeruginosa [10],< 6 mm
same,zone of inhibition at 200 µg/disc,Klebsiella pneumoniae [11],< 6 mm
same,zone of inhibition at 200 µg/disc,Shigella dysenteriae [12],< 6 mm
same,zone of inhibition at 200 µg/disc,Proteus vulgaris [13],23 mm
same,MIC,Salmonella paratyphi [14],inactive
same,MIC,Escherichia coli [15],50 mg/L
same,MIC,Pseudomonas aeruginosa [16],inactive
same,MIC,Klebsiella pneumoniae [17],inactive
same,MIC,Shigella dysenteriae [18],inactive
same,MIC,Proteus vulgaris [19],0.125 mg/L
same,zone of inhibition at 200 µg/disc,Candida albicans [20],19 mm
same,zone of inhibition at 200 µg/disc,Aspergillus niger [21],< 6 mm
same,zone of inhibition at 200 µg/disc,Aspergillus brasiliensis [22],< 6 mm
same,MIC,Candida albicans [23],0.125 mg/L
same,MIC,Aspergillus niger [24],inactive
same,MIC,Aspergillus brasiliensis [25],inactive
same,inhibition,[1],inactive
COc1ccccc1C1CC(c2cc3cc(Br)ccc3o2)=Nc2ccccc2S1 (stereo not drawn),pIC50,Cholinesterase,5.74
same,inhibition,[1],inactive
O=[N+]([O-])c1ccc2oc(C3=Nc4ccccc4SC(c4ccccc4)C3)cc2c1 (stereo not drawn),IC50,Cholinesterase,Not Active
same,inhibition,[1],inactive
Brc1ccc2oc(C3=Nc4ccccc4SC(c4ccccc4)C3)cc2c1 (stereo not drawn),pIC50,Cholinesterase,5.07
same,inhibition,[1],inactive
Cc1ccc(C2CC(c3cc4cc(Br)ccc4o3)=Nc3ccccc3S2)cc1 (stereo not drawn),pIC50,Cholinesterase,5.07
same,inhibition,[1],inactive
NYSTATIN,inhibition zone (IZ),Aspergillus niger [21],27 mm
same,inhibition zone (IZ),Aspergillus brasiliensis [22],23 mm
same,MIC,Candida albicans [23],0.125 mg/L
same,MIC,Aspergillus niger [24],0.25 mg/L
same,MIC,Aspergillus brasiliensis [25],0.5 mg/L
COc1ccccc1C1CC(c2cc3ccccc3o2)=Nc2ccccc2S1 (stereo not drawn),pIC50,Cholinesterase,5.32
same,inhibition,[1],inactive
COc1ccc(C2CC(c3cc4cc(Br)ccc4o3)=Nc3ccccc3S2)cc1 (stereo not drawn),pIC50,Cholinesterase,6.00
same,inhibition,[1],inactive
O=[N+]([O-])c1ccc2oc(C3=Nc4ccccc4SC(c4c[nH]c5ccccc45)C3)cc2c1 (stereo not drawn),pIC50,Cholinesterase,4.14
same,inhibition,[1],inactive
COc1cccc(C2CC(c3cc4ccccc4o3)=Nc3ccccc3S2)c1 (stereo not drawn),pIC50,Cholinesterase,5.39
same,inhibition,[1],inactive
COc1cccc2cc(C3=Nc4ccccc4SC(c4ccc(O)cc4)C3)oc12 (stereo not drawn),pIC50,Cholinesterase,5.39
same,inhibition,[1],inactive
CO[C@H]1/C=C/O[C@@]2(C)Oc3c(C)c(O)c4c(O)c(c(/C=N/N5CCN(C)CC5)c(O)c4c3C2=O)NC(=O)/C(C)=C\C=C\[C@H](C)[C@H](O)[C@@H](C)[C@@H](O)[C@@H](C)[C@H](OC(C)=O)[C@@H]1C [RIFAMPIN],zone of inhibition at 200 µg/disc,Staphylococcus aureus [2],10 mm
same,zone of inhibition at 200 µg/disc,Bacillus spizizenii [3],13 mm
same,zone of inhibition at 200 µg/disc,[4],40 mm
same,MIC,Staphylococcus aureus [5],0.25 mg/L
same,MIC,Bacillus spizizenii [6],0.125 mg/L
same,MIC,[7],0.25 mg/L
same,zone of inhibition at 200 µg/disc,Salmonella paratyphi [8],< 6 mm
same,zone of inhibition at 200 µg/disc,Escherichia coli [9],11 mm
same,zone of inhibition at 200 µg/disc,Pseudomonas aeruginosa [10],< 6 mm
same,zone of inhibition at 200 µg/disc,Klebsiella pneumoniae [11],7 mm
same,zone of inhibition at 200 µg/disc,Shigella dysenteriae [12],8 mm
same,zone of inhibition at 200 µg/disc,Proteus vulgaris [13],10 mm
same,MIC,Salmonella paratyphi [14],inactive
same,MIC,Escherichia coli [15],0.5 mg/L
same,MIC,Pseudomonas aeruginosa [16],inactive
same,MIC,Klebsiella pneumoniae [17],0.25 mg/L
same,MIC,Shigella dysenteriae [18],0.25 mg/L
same,MIC,Proteus vulgaris [19],0.125 mg/L
GENTAMICIN,inhibition zone (IZ),Bacillus spizizenii [3],21 mm
same,inhibition zone (IZ),[4],35 mm
same,inhibition zone (IZ),Salmonella paratyphi [8]; Salmonella enterica subsp. enterica serovar Paratyphi A,21 mm
same,inhibition zone (IZ),Klebsiella pneumoniae [11],22 mm
same,inhibition zone (IZ),Shigella dysenteriae [12],18 mm
same,inhibition zone (IZ),Proteus vulgaris [13],23 mm
same,MIC,Pseudomonas aeruginosa [16],inactive
same,MIC,Klebsiella pneumoniae [17],0.25 mg/L
COc1ccc(C2CC(c3cc4ccccc4o3)=Nc3ccccc3S2)cc1 (stereo not drawn),pIC50,Cholinesterase,5.40
same,inhibition,[1],inactive
c1ccc2c(c1)N=C(c1cc3ccccc3o1)CC(c1cccc3ccccc13)S2 (stereo not drawn),pIC50,Cholinesterase,4.20
same,zone of inhibition at 200 µg/disc,Staphylococcus aureus [2],10 mm
same,zone of inhibition at 200 µg/disc,Bacillus spizizenii [3],< 6 mm
same,zone of inhibition at 200 µg/disc,[4],9 mm
same,MIC,Staphylococcus aureus [5],5 mg/L
same,MIC,Bacillus spizizenii [6],inactive
same,MIC,[7],5 mg/L
same,zone of inhibition at 200 µg/disc,Candida albicans [20],14 mm
same,zone of inhibition at 200 µg/disc,Aspergillus niger [21],< 6 mm
same,zone of inhibition at 200 µg/disc,Aspergillus brasiliensis [22],< 6 mm
same,MIC,Candida albicans [23],25 mg/L
same,MIC,Aspergillus niger [24],inactive
same,MIC,Aspergillus brasiliensis [25],inactive
same,inhibition,[1],inactive
Oc1ccc(C2CC(c3cc4ccccc4o3)=Nc3ccccc3S2)cc1 (stereo not drawn),pIC50,Cholinesterase,4.85
same,inhibition,[1],inactive
COc1cccc(C2CC(c3cc4cc(Br)ccc4o3)=Nc3ccccc3S2)c1 (stereo not drawn),pIC50,Cholinesterase,6.00
same,inhibition,[1],inactive
Brc1ccc2oc(C3=Nc4ccccc4SC(c4c[nH]c5ccccc45)C3)cc2c1 (stereo not drawn),pIC50,Cholinesterase,4.55
same,inhibition,[1],inactive
COc1cccc2cc(C3=Nc4ccccc4SC(c4ccccc4)C3)oc12 (stereo not drawn),pIC50,Cholinesterase,5.60
same,inhibition,[1],inactive
Oc1ccc(C2CC(c3cc4cc(Br)ccc4o3)=Nc3ccccc3S2)cc1 (stereo not drawn),pIC50,Cholinesterase,5.19
same,inhibition,[1],inactive
